According to article PMC9199482 (Surgical Endoscopy, 2022):
Like-named read-outs stand apart in the source and are kept apart here.

Key:
[1] = tested on: patients undergoing LRYGB; experiment: RCT of intraperitoneal local anesthetic in LRYGB with ERABS protocol; format: in vivo, human; conditions: intraperitoneal ropivacaine 0.2% 100 mL; both groups
Summary of the method: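 Prospective double-blind randomised controlled pilot trial with an a-priori protocol: 120 laparoscopic Roux-en-Y gastric bypass patients under an established ERABS protocol. Patients were randomised to intraperitoneal ropivacaine 0.2% 100 mL or normal saline 100 mL. Adverse events were recorded in both arms.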

[2] = tested on: small bowel of large white pigs; format: in vivo, pig; conditions: five pigs, baseline 0.74
[3] = tested on: patients with right colon cancer; experiment: ICG fluorescence lymphography in robotic right hemicolectomy; format: in vivo, human; conditions: 9 patients
Summary of the method: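 Right colon cancer patients had robotic right hemicolectomy with complete mesocolic excision, in two arms of 9. One arm received intraoperative submucosal ICG injection, and fluorescence guided the lymphadenectomy. The comparison arm had standard technique without ICG. ICG-related complications were recorded, with histological nodal staging afterwards.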

[4] = tested on: patients scheduled for laparoscopic cholecystectomy; experiment: Near-infrared fluorescence cholangiography at a very low dose of ICG; format: in vivo, human; conditions: n = 44
Summary of the method: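 Prospective study of patients scheduled for laparoscopic cholecystectomy. Each received 0.25 mg ICG intravenously after anaesthetic induction, then NIR fluorescence cholangiography in endoscope overlay mode. Visualisation of the cystic duct, common bile duct and their junction was recorded before and after Calot's triangle dissection. Also recorded: hepatic hyperluminescence, adverse reactions and surgeon satisfaction on a visual analogue scale.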

[5] = tested on: patients with symptomatic cholelithiasis or acute cholecystitis; experiment: Direct gallbladder ICG injection during laparoscopic cholecystectomy; format: in vivo, human; conditions: 29 patients
Summary of the method: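 Prospective series of laparoscopic cholecystectomies. ICG was diluted in 10 cc sterile water and injected percutaneously into the gallbladder through a 22G fine needle under direct laparoscopic vision; 2–4 cc was given. Cystic, common bile and common hepatic ducts were recorded as identified or not, first after injection before dissection, then after dissection began.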

[6] = tested on: patients with colorectal cancer; format: in vivo, human
Summary of the method: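 Prospective observational study of consecutive patients from 4/2019 undergoing robotic colorectal cancer surgery. The day before surgery, endoscopy delivered 3 mg ICG in 6 ml saline into the peritumoral submucosa as four 1.5 ml injections at the cardinal points. Fluorescence guided any extension of standard lymphadenectomy. Fluorescent extraregional nodes were counted per patient and by resection type.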

adrenal vein = experiment: Intraoperative ICG angiography in laparoscopic adrenal resection; format: in vivo, patients
[7] = 0.25 mg ICG i.v. after anaesthetic induction
[8] = after ICG injection and before starting the dissection

CCCN1CCCC[C@H]1C(=O)Nc1c(C)cccc1C [ropivacaine]
adverse events [1]: no adverse events

NC[C@H](O)c1ccc(O)c(O)c1 [norepinephrine]
local capillary lactate (LCL) ([2]; first assessment): 0.82 mmol/L | local capillary lactate (LCL) ([2]; fourth assessment): 0.62 mmol/L | local capillary lactate (LCL) ([2]; second assessment): 0.64 mmol/L | local capillary lactate (LCL) ([2]; third assessment): 0.60 mmol/L

CC1(C)C(/C=C/C=C/C=C/C=C2\N(CCCCS(=O)(=O)O)c3ccc4ccccc4c3C2(C)C)=[N+](CCCCS(=O)(=O)[O-])c2ccc3ccccc3c21 [ICG, indocyanine green]
ICG-related complications [3]: none | CBD identified by ICG NIRF-C [4, 7]: 100% | CD identified by ICG NIRF-C [4, 7]: 71% | CDBDJ identified by ICG NIRF-C [4, 7]: 84% | bile duct injuries or allergic reactions to ICG ([4]; 0.25 mg ICG i.v.): no bile duct injuries (BDIs) or allergic reactions to ICG | surgeries with surgeon satisfaction of 4/5 or 5/5 (VAS) ([4]; 0.25 mg ICG i.v.): ~90% | cases with common bile duct identified [5, 8]: 18 cases | cases with common hepatic duct identified [5, 8]: 9 cases | cases with common bile duct identified ([5]; after starting the dissection): 27 cases | cases with common hepatic duct identified ([5]; after starting the dissection): 14 cases | cases with cystic duct identified ([5]; after starting the dissection): all cases | patients with ICG-fluorescent lymphnodes observed ([6]; 3 mg ICG in 6 ml saline, peritumoral submucosal, day before surgery, 86/88): 97,7% | patients with fluorescent extraregional lymph nodes ([6]; 34 of 88 patients): 38,6% | ICG-injection related complication ([6]; 88 patients): No ICG-injection related complication occurred | patients with fluorescent extraregional lymph nodes ([6]; anterior rectal resections): 21/33 | patients with fluorescent extraregional lymph nodes ([6]; left hemicolectomies): 3/20 | mean number of retrieved extraregional fluorescent lymph nodes ([6]; range 1–8): 4 | patients with fluorescent extraregional lymph nodes ([6]; right hemicolectomies): 10/31 | cases in which ICG confirmed the adrenal vein (adrenal vein; laparoscopic right adrenal resection): 2/3 | cases in which ICG helped identify the vessel, after the dissection (adrenal vein; left laparoscopic adrenalectomy): 100%
